From ChEMBL document CHEMBL1154727, “Cytotoxic activity of 3-(5-phenyl-3H-[1,2,4]dithiazol-3-yl)chromen-4-ones and 4-oxo-4H-chromene-3-carbothioic acid N-phenylamides” (Eur J Med Chem, 2010)

Legend:
COLO 205 [1] = assay: Growth inhibition of human COLO205 cells after 48 hrs by sulforhodamine B assay; assay type: functional, cell-based; details: COLO 205, 48 h
Summary of the method: (§1)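 Cells kept in RPMI-1640 with 10% FBS, penicillin and streptomycin; trypan blue viability check beforehand. Seeded at 1 × 10^4 cells/well, 24 h at 37 °C, 5% CO2, then treated in quadruplicate for 48 h. Compounds diluted in medium with 50 µg/ml gentamycin; single test level 100 µM. TCA fixation at 4 °C for 1 h, SRB stain, Tris pH 10.5 solubilization, OD 540 nm. IC50 taken as the mean from dose-response curves.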

OVCAR-5 (human) [2] = assay: Growth inhibition of human OVCAR-5 cells after 48 hrs by sulforhodamine B assay; details: OVCAR-5, 48 h
A549 [3] = assay: Growth inhibition of human A549 cells at 100 uM after 48 hrs by sulforhodamine B assay; assay type: functional; details: A549, 48 h, read-out: GI; summary of the method: as §1
HEp-2 [4] = assay: Growth inhibition of human Hep2 cells at 100 uM after 48 hrs by sulforhodamine B assay; assay type: functional; details: HEp-2, 48 h, read-out: GI; summary of the method: as §1
HEp-2 [5] = assay: Growth inhibition of human Hep2 cells after 48 hrs by sulforhodamine B assay; assay type: functional, cell-based; details: HEp-2, 48 h; summary of the method: as §1
PC-3 [6] = assay: Growth inhibition of human PC3 cells after 48 hrs by sulforhodamine B assay; assay type: functional, cell-based; details: PC-3, 48 h; summary of the method: as §1
OVCAR-5 (human) [7] = assay: Growth inhibition of human OVCAR-5 cells at 100 uM after 48 hrs by sulforhodamine B assay; details: OVCAR-5, 48 h, read-out: GI
PC-3 [8] = assay: Growth inhibition of human PC3 cells at 100 uM after 48 hrs by sulforhodamine B assay; assay type: functional; details: PC-3, 48 h, read-out: GI; summary of the method: as §1
IMR-32 [9] = assay: Growth inhibition of human IMR32 cells after 48 hrs by sulforhodamine B assay; assay type: functional, cell-based; details: IMR-32, 48 h; summary of the method: as §1
IMR-32 [10] = assay: Growth inhibition of human IMR32 cells at 100 uM after 48 hrs by sulforhodamine B assay; assay type: functional; details: IMR-32, 48 h, read-out: GI; summary of the method: as §1
COLO 205 [11] = assay: Growth inhibition of human COLO205 cells at 100 uM after 48 hrs by sulforhodamine B assay; assay type: functional; details: COLO 205, 48 h, read-out: GI; summary of the method: as §1
A549 [12] = assay: Growth inhibition of human A549 cells after 48 hrs by sulforhodamine B assay; assay type: functional, cell-based; details: A549, 48 h; summary of the method: as §1
IMR-32 [13] = assay: Growth inhibition of human IMR32 cells at 1 uM after 48 hrs by sulforhodamine B assay; assay type: functional; details: IMR-32, 48 h, read-out: GI
Summary of the method: (§2)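 Cells grown in RPMI-1640 with 10% FBS and antibiotics, plated at 1 × 10^4 cells/well for 24 h at 37 °C, 5% CO2. Agents diluted in gentamycin-containing medium, then added in quadruplicate for 48 h. Cells fixed with cold TCA at 4 °C for 1 h, stained with 0.4% SRB, and dye dissolved in 10 mM Tris pH 10.5; absorbance read at 540 nm.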

HEp-2 [14] = assay: Growth inhibition of human Hep2 cells at 1 uM after 48 hrs by sulforhodamine B assay; assay type: functional; details: HEp-2, 48 h, read-out: GI; summary of the method: as §2
A549 [15] = assay: Growth inhibition of human A549 cells at 1 uM after 48 hrs by sulforhodamine B assay; assay type: functional; details: A549, 48 h, read-out: GI; summary of the method: as §2
PC-3 [16] = assay: Growth inhibition of human PC3 cells at 20 uM after 48 hrs by sulforhodamine B assay; assay type: functional; details: PC-3, 48 h, read-out: GI
Summary of the method: (§3)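 Cells kept in RPMI-1640 with 10% FBS, penicillin and streptomycin; viability checked by trypan blue before use. Seeded at 1 × 10^4 cells/well, 24 h at 37 °C in 5% CO2, then compound (diluted in medium with gentamycin) added in quadruplicate for 48 h. Cells fixed with cold 50% TCA at 4 °C for 1 h, stained with 0.4% SRB, dye dissolved in 10 mM Tris pH 10.5, OD read at 540 nm.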

OVCAR-3 = assay: Growth inhibition of human OVCAR-3 cells at 20 uM after 48 hrs by sulforhodamine B assay; assay type: functional; details: OVCAR-3, 48 h, read-out: GI; summary of the method: as §3
COLO 205 [17] = assay: Growth inhibition of human COLO205 cells at 20 uM after 48 hrs by sulforhodamine B assay; assay type: functional; details: COLO 205, 48 h, read-out: GI; summary of the method: as §3
COLO 205 [18] = assay: Growth inhibition of human COLO205 cells at 10 uM after 48 hrs by sulforhodamine B assay; assay type: functional; details: COLO 205, 48 h, read-out: GI; summary of the method: as §2
OVCAR-5 (human) [19] = assay: Growth inhibition of human OVCAR-5 cells at 10 uM after 48 hrs by sulforhodamine B assay; details: OVCAR-5, 48 h, read-out: GI
PC-3 [20] = assay: Growth inhibition of human PC3 cells at 10 uM after 48 hrs by sulforhodamine B assay; assay type: functional; details: PC-3, 48 h, read-out: GI; summary of the method: as §2
IMR-32 [21] = assay: Growth inhibition of human IMR32 cells at 10 uM after 48 hrs by sulforhodamine B assay; assay type: functional; details: IMR-32, 48 h, read-out: GI; summary of the method: as §2
HEp-2 [22] = assay: Growth inhibition of human Hep2 cells at 10 uM after 48 hrs by sulforhodamine B assay; assay type: functional; details: HEp-2, 48 h, read-out: GI; summary of the method: as §2
A549 [23] = assay: Growth inhibition of human A549 cells at 10 uM after 48 hrs by sulforhodamine B assay; assay type: functional; details: A549, 48 h, read-out: GI; summary of the method: as §2

Structure (SMILES)	IC50 (COLO 205 [1])	IC50 (OVCAR-5 (human) [2])	inhibition of growth at 100 µM (A549 [3])	inhibition of growth at 100 µM (HEp-2 [4])	IC50 (HEp-2 [5])	IC50 (PC-3 [6])	inhibition of growth at 100 µM (OVCAR-5 (human) [7])	inhibition of growth at 100 µM (PC-3 [8])	IC50 (IMR-32 [9])	inhibition of growth at 100 µM (IMR-32 [10])	inhibition of growth at 100 µM (COLO 205 [11])	IC50 (A549 [12])	also measured
O=c1c(C(=S)Nc2ccccc2)coc2cc(Cl)ccc12	> 100 µM	> 100 µM	66%	41%	> 100 µM	90.8 µM	47%	55%	92.7 µM	56%	38%	63.6 µM	
O=c1c(C2N=C(c3ccccc3)SS2)coc2ccc(Cl)cc12 (stereo unspecified)	> 100 µM	66.5 µM	73%	69%	74.9 µM	52.7 µM	71%	62%	10 µM	92%	12%	71.3 µM	
O=c1c(C2N=C(c3ccccc3)SS2)coc2cc(Cl)c(Cl)cc12 (stereo unspecified)	> 100 µM	65.2 µM	52%	51%	98 µM	60 µM	68%	70%	58 µM	77%	50%	95 µM	
O=c1c(C2N=C(c3ccccc3)SS2)coc2cc(Cl)ccc12 (stereo unspecified)	76.7 µM	10.5 µM	76%	31%	> 100 µM	38.4 µM	91%	81%	95.1 µM	53%	57%	57.5 µM	
COc1cccc2c1C(=O)c1c(O)c3c(c(O)c1C2=O)C[C@@](O)(C(=O)CO)C[C@@H]3O[C@H]1C[C@H](N)[C@H](O)[C@H](C)O1 [DOXORUBICIN]									1.7 µM				inhibition of growth at 1 µM (IMR-32 [13]): 55%; inhibition of growth at 1 µM (HEp-2 [14]): 57%; inhibition of growth at 1 µM (A549 [15]): 93%
O=c1[nH]cc(F)c(=O)[nH]1 [FLUOROURACIL]	21 µM												inhibition of growth at 20 µM (PC-3 [16]): 20%; inhibition of growth at 20 µM (OVCAR-3): 26%; inhibition of growth at 20 µM (COLO 205 [17]): 12%
CO[C@@]12[C@H](COC(N)=O)C3=C(C(=O)C(C)=C(N)C3=O)N1C[C@@H]1N[C@@H]12 [MITOMYCIN]					1.5 µM	1.5 µM							inhibition of growth at 10 µM (COLO 205 [18]): 44%; inhibition of growth at 10 µM (OVCAR-5 (human) [19]): 65%; inhibition of growth at 10 µM (PC-3 [20]): 41%
CC(=O)O[C@H]1C(=O)[C@@]2(C)[C@H]([C@H](OC(=O)c3ccccc3)[C@]3(O)C[C@H](OC(=O)[C@H](O)[C@@H](NC(=O)c4ccccc4)c4ccccc4)C(C)=C1C3(C)C)[C@]1(OC(C)=O)CO[C@@H]1C[C@@H]2O [PACLITAXEL]		2.7 µM										2.7 µM	inhibition of growth at 10 µM (IMR-32 [21]): 45%; inhibition of growth at 10 µM (HEp-2 [22]): 55%; inhibition of growth at 10 µM (A549 [23]): 67%
